Assay results published in ChEMBL document CHEMBL1148280, “Design, synthesis, structural studies, biological evaluation, and computational simulations of novel potent AT(1) angiotensin II receptor antagonists based on the 4-phenylquinoline structure” (J Med Chem, 2004).

Experiments:
[1] = target: T1, Type-1 angiotensin II receptor B (Rattus norvegicus, UniProt P29089); assay: Binding affinity for rat angiotensin II receptor, type 1
T1 sequence (P29089 whole entry): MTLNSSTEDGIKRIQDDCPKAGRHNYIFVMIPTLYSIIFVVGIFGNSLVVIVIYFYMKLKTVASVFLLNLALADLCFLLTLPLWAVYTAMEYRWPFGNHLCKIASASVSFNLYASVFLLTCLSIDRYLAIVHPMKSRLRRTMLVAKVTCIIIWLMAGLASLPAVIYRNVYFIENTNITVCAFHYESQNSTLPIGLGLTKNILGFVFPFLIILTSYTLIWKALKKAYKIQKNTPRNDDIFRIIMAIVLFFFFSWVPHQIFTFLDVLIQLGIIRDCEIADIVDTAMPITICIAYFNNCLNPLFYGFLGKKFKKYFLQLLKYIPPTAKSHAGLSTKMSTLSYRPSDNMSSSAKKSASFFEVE

[2] = species: Oryctolagus cuniculus; assay: Inhibition of angiotensin II induced contraction in rabbit aortic strips after 60 minutes contact with the compound; assay type: functional; conditions: Aorta, 1 h
How it was run: (§1)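 Rabbit aortic strips under 2 g resting tension, isometric recording, equilibrated 1 h. A cumulative Ang II concentration–response curve was run first, then a 30 min washout. Antagonist or vehicle was added at several concentrations before a submaximal (70–80%) Ang II challenge; contact time differed by line. Percent inhibition was regressed to give IC50 with P = 0.05 fiducial limits.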

[3] = species: Oryctolagus cuniculus; assay: Inhibition of angiotensin II induced contraction in rabbit aortic strips after 120 minutes contact with the compound; assay type: functional; conditions: Aorta, 2 h; how it was run: as §1

Row | IC50 [1] [nM] | IC50 [2] [nM] | IC50 [3] [nM] | Structure (SMILES)
1 | 1.9 |  |  | CCCCC(=O)N(Cc1ccc(-c2ccccc2-c2nnn[nH]2)cc1)[C@H](C(=O)O)C(C)C
2 | 261 |  |  | CCCc1nc2c(C)cc(C)nc2n1Cc1ccc(-c2c(C(=O)O)c(O)nc3ccccc23)cc1
3 | 41 |  |  | CCCCc1nc2c(C)cc(C)nc2n1Cc1ccc(-c2c(C(=O)O)cnc3ccccc23)cc1
4 | 215 |  |  | CCc1nc2c(C)cc(C)nc2n1Cc1ccc(-c2c(CC(=O)O)c(Cl)nc3ccccc23)cc1
5 | 60 |  |  | CCCc1nc2c(C)ccnc2n1Cc1ccc(-c2cccnc2-c2nn[nH]n2)cc1
6 | 33 |  |  | CCc1nc2c(C)cc(C)nc2n1Cc1ccc(-c2c(C(=O)O)ccc3ccccc23)cc1
7 | 9 | 13 |  | CCCc1nc2c(C)cc(C)nc2n1Cc1ccc(-c2c(C(=O)O)c(C)nc3ccccc23)cc1
8 | 13 |  |  | CCc1nc2c(C)cc(C)nc2n1Cc1ccc(-c2c(C(=O)O)c(N)nc3ccccc23)cc1
9 | 5.6 |  |  | CCCCc1nc(CCCC)n(Cc2ccc(-c3ccccc3-c3nnn[nH]3)cc2)n1
10 | 13 |  |  | CCc1nc2c(C)cc(C)nc2n1Cc1ccc(-c2c(C(=O)O)c(NC)nc3ccccc23)cc1
11 | 4.2 | 3.3 |  | CCCc1nc2c(C)cc(C)nc2n1Cc1ccc(-c2c(C(=O)O)c(N)nc3ccccc23)cc1
12 | 250 |  |  | CCCCc1nc(CCCC)n(Cc2ccc(-c3ccncc3-c3nnn[nH]3)cc2)n1
13 | 74 |  |  | CCc1nc2c(C)cc(C)nc2n1Cc1ccc(-c2c(C(=O)O)c(OC)nc3ccccc23)cc1
14 | 110 |  |  | CCCCc1nc(CCCC)n(Cc2ccc(-c3cccnc3-c3nnn[nH]3)cc2)n1
15 | 819 |  |  | CCc1nc2c(C)cc(C)nc2n1Cc1ccc(-c2ncccc2C(=O)O)cc1
16 | 0.4 |  |  | CCc1nc2c(C)cc(C)nc2n1Cc1ccc(-c2ccccc2-c2nnn[nH]2)cc1 [L-158809]

The next lines start with the compound.

Row | Structure (SMILES) | IC50 [1] [nM] | IC50 [2] [nM] | IC50 [3] [nM]
17 | CCCc1nc2c(C)ccnc2n1Cc1ccc(-c2ccccc2-c2nn[nH]n2)cc1 | 1 |  | 
18 | CCCNc1nc2ccccc2c(-c2ccc(Cn3c(CC)nc4c(C)cc(C)nc43)cc2)c1C(=O)O | 66 |  | 
19 | CCc1nc2c(C)cc(C)nc2n1Cc1ccc(-c2c(CC(=O)O)cnc3ccccc23)cc1 | 576 |  | 
20 | CCCc1nc2c(C)cc(C)nc2n1Cc1ccc(-c2c(C(=O)O)c(Cl)nc3ccccc23)cc1 | 7.7 |  | 
21 | CCCc1nc2c(C)cc(C)nc2n1Cc1ccc(-c2ccccc2-c2nn[nH]n2)cc1 | 0.8 |  | 
22 | CCCCc1nc2c(C)cc(C)nc2n1Cc1ccc(-c2c(C(=O)O)c(N)nc3ccccc23)cc1 | 13 |  | 
23 | CCCc1nc2c(C)cc(C)nc2n1Cc1ccc(-c2c(-c3nn[nH]n3)cnc3ccccc23)cc1 | 12 |  | 
24 | CCCc1nc2c(C)ccnc2n1Cc1ccc(-c2ccncc2-c2nnn[nH]2)cc1 | 4 |  | 
25 | CCCc1nc2c(C)cc(C)nc2n1Cc1ccc(-c2c(C(=O)NS(=O)(=O)c3ccc([N+](=O)[O-])cc3)cnc3ccccc23)cc1 | 106 |  | 
26 | CCCN(CCC)c1nc2ccccc2c(-c2ccc(Cn3c(CC)nc4c(C)cc(C)nc43)cc2)c1C(=O)O | 492 |  | 
27 | CCc1nc2c(C)cc(C)nc2n1Cc1ccc(-c2c(-c3nnn[nH]3)cnc3ccccc23)cc1 | 6.9 | 4 | 2
28 | CCCCc1nc(CCCC)n(Cc2ccc(-c3ncccc3-c3nnn[nH]3)cc2)n1 | 98 |  | 
29 | CCc1nc2c(C)cc(C)nc2n1Cc1ccc(-c2ncccc2-c2nn[nH]n2)cc1 | 18 |  | 
30 | CCc1nc2c(C)cc(C)nc2n1Cc1ccc(-c2c(C(=O)O)c(N(C)C)nc3ccccc23)cc1 | 29 |  | 
31 | CCc1nc2c(C)cc(C)nc2n1Cc1ccc(-c2c(C(=O)O)cnc3ccccc23)cc1 | 17 |  | 
32 | CCc1nc2c(C)cc(C)nc2n1Cc1ccc(-c2c(C(=O)O)c3nnnn3c3ccccc23)cc1 | 52 |  | 
33 | CCCCc1nc(CCCC)n(Cc2ccc(-c3cnccc3-c3nnn[nH]3)cc2)n1 | 150 |  | 
34 | CCc1nc2c(C)cc(C)nc2n1Cc1ccc(-c2c(C(=O)O)c(=O)n(C)c3ccccc23)cc1 | 326 |  | 170
35 | CCCCc1nc(Cl)c(CO)n1Cc1ccc(-c2ccccc2-c2nnn[nH]2)cc1 [LOSARTAN] |  | 9.9 | 
